Measured values gathered from unrelated publications.
Protocols differ between the studies behind these lines.
Target: Serine/threonine-protein kinase Nek9 (NEK9, Homo sapiens, UniProt Q8TD19)
Residues used in one study (Q8TD19 1-979): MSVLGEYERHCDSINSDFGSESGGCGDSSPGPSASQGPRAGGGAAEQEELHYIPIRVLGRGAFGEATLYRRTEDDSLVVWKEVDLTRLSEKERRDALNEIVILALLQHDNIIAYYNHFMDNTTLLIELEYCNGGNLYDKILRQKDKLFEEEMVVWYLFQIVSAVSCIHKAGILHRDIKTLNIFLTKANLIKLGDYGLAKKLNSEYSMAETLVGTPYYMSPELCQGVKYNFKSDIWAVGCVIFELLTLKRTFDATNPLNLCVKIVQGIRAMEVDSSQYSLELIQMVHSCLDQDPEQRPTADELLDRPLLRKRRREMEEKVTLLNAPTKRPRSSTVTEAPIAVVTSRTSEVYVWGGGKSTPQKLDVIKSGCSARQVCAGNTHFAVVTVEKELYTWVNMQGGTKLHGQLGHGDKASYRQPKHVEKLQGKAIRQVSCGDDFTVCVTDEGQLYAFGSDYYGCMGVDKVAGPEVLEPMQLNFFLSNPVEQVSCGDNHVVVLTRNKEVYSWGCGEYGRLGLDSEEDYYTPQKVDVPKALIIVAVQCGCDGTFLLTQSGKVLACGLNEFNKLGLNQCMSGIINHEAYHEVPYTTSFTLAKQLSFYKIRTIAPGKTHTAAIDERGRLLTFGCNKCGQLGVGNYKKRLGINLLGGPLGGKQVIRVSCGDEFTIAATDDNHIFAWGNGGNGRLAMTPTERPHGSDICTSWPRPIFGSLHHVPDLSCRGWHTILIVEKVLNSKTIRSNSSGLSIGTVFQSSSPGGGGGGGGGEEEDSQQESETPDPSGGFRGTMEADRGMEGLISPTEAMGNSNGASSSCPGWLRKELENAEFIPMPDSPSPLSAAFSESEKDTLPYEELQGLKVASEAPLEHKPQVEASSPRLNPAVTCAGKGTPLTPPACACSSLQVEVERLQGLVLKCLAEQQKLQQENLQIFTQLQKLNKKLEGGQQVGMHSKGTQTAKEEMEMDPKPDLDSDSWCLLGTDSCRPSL

COc1ccc2cc(OCC3(C(=O)O)CN(C(=O)c4ccc(F)cc4)C3)ccc2c1 gave a remaining binding of 100% (cell-free assay; competition with immobilised ligand; 1 µM).
With O=C(NCCCN1CCOCC1)c1ccc(Nc2nccc(-c3cc4ccccc4s3)n2)cc1 the remaining binding was 73% (binding; competition with immobilised ligand; 1 µM).
NS(=O)(=O)c1cc(NC(=O)C2(c3ccccc3Cl)CC2)ccc1Oc1cccc(Cl)c1 gave a remaining binding of 94% (cell-free assay; competition with immobilised ligand; 1 µM).
FC(F)(F)Oc1cccc(-c2cnc3ccc(-c4ccncc4)nn23)c1 gave a remaining binding of 91% (cell-free assay; competition with immobilised ligand; 5 µM).
For CN(C)c1nccc(-c2cnn3ncccc23)n1, the remaining binding was 100% (binding; 1 µM).
For CN(C)C(=O)Cn1cc(-c2nc([C@@](C)(c3ccc(-c4cnc(N)nc4)cc3)C3CC3)no2)cn1, the remaining binding was 95% (cell-free assay; competition with immobilised ligand; 1 µM).
For CCN1CCN(Cc2ccc(C(=O)Nc3ccc(C)c(Oc4ccc5c(c4)CC(=O)N5)c3)cc2C(F)(F)F)CC1, the remaining binding was 100% (binding; competition with immobilised ligand; 1 µM).
For COc1ccnn2ncc(-c3ccnc(N(C)C)n3)c12, the remaining binding was 100% (binding; 1 µM).
With COc1cnc(Nc2cccc(S(N)(=O)=O)c2)nc1N1CCN(c2ccccc2)CC1 the remaining binding was 83% (binding; competition with immobilised ligand; 1 µM).
For CN(C)c1nccc(-c2cnc3ncccn23)n1, the remaining binding was 88% (binding; 1 µM).
With C[C@@H](c1ccc(-n2cnc3c(N)ncnc32)cc1)N1CCc2nn(C)c(Cc3ccccc3)c2C1=O the remaining binding was 94% (binding; competition with immobilised ligand; 0.1 µM).
The remaining binding of Cc1cc(-n2nc(Cc3cc(F)cc(C(F)(F)F)c3)nc2C)ccc1C(N)=O is reported as 100% (cell-free assay; competition with immobilised ligand; 1 µM).
O=C(Nc1c[nH]nc1C(=O)NC1CCNCC1)c1cc(F)cc(F)c1 has a remaining binding of 100% (binding; competition with immobilised ligand; 1 µM).
The remaining binding of O=C(c1ccc(Nc2nccc(-c3cc4ccccc4s3)n2)cc1)N1CCC(N2CCCC2)CC1 is reported as 100% (binding; competition with immobilised ligand; 1 µM).
With CN(C)c1ncc(F)c(-c2cnn3ncccc23)n1 the remaining binding was 100% (binding; 1 µM).
The remaining binding of Cc1nc(Cc2cccc(C(F)(F)F)c2)sc1-c1ccc(C(N)=O)nc1 is reported as 100% (cell-free assay; competition with immobilised ligand; 1 µM).
With CC1CCCN1c1nccc(-c2cnn3ncccc23)n1 (stereo not shown) the remaining binding was 100% (binding; 1 µM).
With Cc1cnc(Nc2ccc(C(=O)N3CCC(N4CCCC4)CC3)cc2)nc1-c1cc2ccccc2s1 the remaining binding was 14% (binding; competition with immobilised ligand; 1 µM).
For C[C@@H]1CCN(c2nccc(-c3cnn4ncccc34)n2)C1, the remaining binding was 81% (binding; 1 µM).
The remaining binding of COc1cnc(Nc2cccc(S(N)(=O)=O)c2)nc1N1CCN(c2ccccc2)C(=O)C1 is reported as 99% (binding; competition with immobilised ligand; 1 µM).
CN(c1nccc(-c2cnn3ncccc23)n1)C1CC1 gave a remaining binding of 100% (binding; 1 µM).
Cc1cc(NC(=O)c2cccc(S(F)(F)(F)(F)F)c2)cc(-n2ccn3nc(-c4cccnc4)cc23)c1 gave a remaining binding of 100% (cell-free assay; competition with immobilised ligand; 1 µM).
